An excerpt weighted towards active compounds, which were near 4.6% of everything screened.
OX1R antag-1: antagonists of human orexin 1 receptor (OX1R). Orexin/Hypocretin receptor type 1 (Homo sapiens), O43613. inhibition, % at 6.6 µM. OX1R-expressing cells, FRET antagonist read-out. actives 1.8% (n = 330,000); in the data active means inhibition mostly above about 38%, no sharp cut-off; inactive means mostly below about 40%;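 further: 0% = agonist challenge alone and 100% = reference antagonist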
Target sequence (O43613 whole entry, looked up): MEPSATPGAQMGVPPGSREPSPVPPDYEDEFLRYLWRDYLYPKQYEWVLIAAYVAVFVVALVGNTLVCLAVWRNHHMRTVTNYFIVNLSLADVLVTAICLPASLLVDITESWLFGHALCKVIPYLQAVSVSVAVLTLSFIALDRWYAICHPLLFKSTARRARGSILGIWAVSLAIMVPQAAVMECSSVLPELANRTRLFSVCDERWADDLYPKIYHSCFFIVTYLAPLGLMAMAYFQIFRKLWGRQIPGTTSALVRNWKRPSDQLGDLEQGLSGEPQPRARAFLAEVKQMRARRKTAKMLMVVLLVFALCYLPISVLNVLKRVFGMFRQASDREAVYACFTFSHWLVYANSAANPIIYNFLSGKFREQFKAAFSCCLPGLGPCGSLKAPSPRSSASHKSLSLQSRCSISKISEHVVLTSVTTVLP
GPR7 antagonist: GPR7 receptor antagonists, primary screen, cell-based, fluorescence, single concentration; actives 1.1% (n = 290,000); Neuropeptides B/W receptor type 1 (Homo sapiens), P48145; inhibition, % at 4.4 µM; GPR7-expressing cells, fluorescence antagonist assay; in the data active means inhibition above about 16%, passing the limit was not always enough;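 further: cells stimulated with the agonist NPW; 0% = agonist with vehicle and 100% = vehicle without agonist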
Target sequence (P48145 whole entry, looked up): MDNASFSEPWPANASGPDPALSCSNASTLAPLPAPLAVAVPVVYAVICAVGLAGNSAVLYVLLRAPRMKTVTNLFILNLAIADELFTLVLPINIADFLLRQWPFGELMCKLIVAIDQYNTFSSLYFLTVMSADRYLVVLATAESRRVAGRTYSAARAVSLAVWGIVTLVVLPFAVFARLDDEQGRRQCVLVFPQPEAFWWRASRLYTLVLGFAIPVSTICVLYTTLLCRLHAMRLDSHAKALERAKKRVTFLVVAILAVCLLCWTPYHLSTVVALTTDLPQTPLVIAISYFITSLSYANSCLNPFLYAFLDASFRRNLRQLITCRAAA
TAAR1 antag: human TAAR1 antagonists, primary screen, Fluo-8 calcium fluorescence, CHO RD-HGA16 cells. antagonist. actives 1.5% (n = 360,000). Trace amine-associated receptor 1 (Homo sapiens), Q96RJ0. inhibition, % at 3 µM;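 active means inhibition above a per-plate cutoff, the mean inhibition of test compounds on that plate plus 3 SD, cut at about 49% in these data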;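 further: 0% = DMSO plus EC80 beta-PEA response and 100% = DMSO alone without agonist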
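Test system – hTAAR1-expressing CHO RD-HGA16 cells, Gα16-coupled · Also added – β-PEA at EC80 concentration, post-compound challenge · Compound – 3 µM, single point · Incubation – dye loading 75 min at 37 °C, then 30 min room temperature · Measured by – Fluo-8 intracellular calcium dye fluorescence, real-time kinetic reads · Benchmarks – vehicle and agonist controls · Replicates – singlicate, one well per test compound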
CHO parental Ca: ATP-evoked calcium signal inhibitors, parental CHO, primary screen, counter-screen for OX1R antagonist project, cell-based, fluorescence, Fluo-8 calcium dye; parental CHO-K1, ATP-induced calcium, Fluo-8 fluorescence; inhibition, % at 5.6 µM; actives 0.63% (n = 330,000); AID 463079, 2010;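 active means inhibition above that plate's mean sample inhibition plus 3 SD, cut at about 26% in these data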;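 further: 0% = ATP-challenged DMSO wells and 100% = DMSO wells without ATP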
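Test system: parental CHO cells; detection: calcium-sensitive Fluo-8 fluorescence; evaluation: percent inhibition of calcium signal; also added: ATP as calcium-mobilizing challenge; repeats: one well per compound; control set: ATP-challenged DMSO wells low, unchallenged DMSO wells high; compound: single nominal dose of 5.6 µM per compound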
OX1R antag-2: OX1R (HCRTR1) antagonists, primary screen, fluorescence, CHO/OX1R cells, Fluo-8 calcium, orexin A; Orexin/Hypocretin receptor type 1 (Homo sapiens), O43613; actives 0.43% (n = 330,000); Fluo-8 calcium fluorescence; AID 434989, 2010; inhibition, % at 5 µM;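 active means inhibition above its plate's threshold, mean inhibition of all tested compounds on the plate plus 3 SD, cut at about 37% in these data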;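 further: 0% = orexin A challenge wells and 100% = SB-334867-A antagonist wells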
TAAR1 agonist: human TAAR1 agonists, primary screen, Fluo-8 calcium fluorescence, CHO RD-HGA16 cells. Trace amine-associated receptor 1 (Homo sapiens), Q96RJ0. vehicle wells 0%, saturating PEA agonist 100%. activation, % at 3 µM. actives 0.99% (n = 360,000);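 active means activation above the mean activation of all test compounds in the run plus 3 SD, cut at about 38% in these data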
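Assay system: CHO-derived RD-HGA16 cells with stable Gα16 and human TAAR1; timing: 17-24 h seeding, 75 min 37 °C dye, 30 min RT; read-out: % activation from peak over basal fluorescence ratio, DMSO-to-PEA scaled; measured by: kinetic Fluo-8 calcium fluorescence; benchmarks: low control DMSO, high control PEA (EC100); doses: 3 µM single concentration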
nonsel antag count: nonselective antagonists in TAAR1 counter-screen cells, counter-screen for hTAAR1 antagonist project, cell-based, fluorescence, calcium; shares compounds with TAAR1 antag; counterscreen cell line, antagonist mode; inhibition, % at 3 µM; actives 77% (n = 2,400); AID 651780, 2012; in the data active means inhibition above about 22%;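 further: CHO-Ga16 host cells stimulated with ATP at an EC80 level; 0% = agonist EC80 plus vehicle and 100% = vehicle without agonist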
TAAR1 ant conf: human TAAR1 antagonists, retest of hits, confirmation, cell-based, fluorescence | TAAR1-expressing cells, fluorescence antagonist read-out | shares compounds with TAAR1 antag | inhibition, % at 3 µM | actives 40% (n = 2,400) | AID 651785, 2012; in the data active means inhibition above about 49%;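 further: CHO-Ga16 host cells challenged with agonist PEA near its EC80; 0% = agonist at EC80 plus vehicle and 100% = vehicle with no agonist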
Ga16 ag counter-1: calcium activation in Ga16-expressing cells, counter-screen for TAAR1 antagonist project, cell-based, fluorescence | shares compounds with TAAR1 antag | agonist counterscreen | activation, % at 3 µM | actives 18% (n = 2,400) | AID 651953, 2012; in the data active means activation above about 12%;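 further: 0% = vehicle wells and 100% = saturating stimulus response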
TAAR1 ag counter: TAAR1 activation by candidate antagonists – cell-based, fluorescence, counter-screen for TAAR1 antagonist project; actives 2% (n = 2,400); hTAAR1 cell line, agonist mode; activation, % at 3 µM; shares compounds with TAAR1 antag; in the data active means activation above about 37%;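 further: CHO cells stably expressing TAAR1 with calcium dye readout; 0% = DMSO vehicle and 100% = full agonist response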
TAAR1 ag conf: human TAAR1 agonists, retest of hits, confirmation, Fluo-8 calcium fluorescence, CHO RD-HGA16 cells | shares compounds with TAAR1 agonist | scaled: DMSO 0%, maximal phenethylamine 100% | activation, % at 3 µM | actives 82% (n = 2,400) | AID 651783, 2012;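 active means activation above a cutoff set at the run's mean compound activation plus 3 SD, cut at about 39% in these data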
Ga16 ag counter-2: nonselective calcium mobilization agonists, CHO-Ga16 cells, counter-screen for hTAAR1 agonist project, cell-based, fluorescence, CHO-Ga16 parental line; shares compounds with TAAR1 agonist; activation, % at 3 µM; actives 50% (n = 2,400); Fluo-8 calcium fluorescence; normalized to maximal ATP response, DMSO zero;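 active means activation above the run cutoff, the mean activation over all tested wells plus 3 SD, cut at about 12% in these data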;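 further: 0% = DMSO wells and 100% = maximal ATP response on the peak over basal ratio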
TAAR1 desens: TAAR1 desensitization by agonist hits, confirmation, counter-screen for TAAR1 agonist project, cell-based, fluorescence, tachyphylaxis; shares compounds with TAAR1 agonist; actives 46% (n = 2,400); CHO RD-HGA16 hTAAR1, Fluo-8 calcium, beta-PEA response inhibition; inhibition, % at 3 µM;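 active means inhibition above the run cutoff, the mean inhibition of all test compounds plus 3 SD, cut at about 49% in these data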;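 further: beta-PEA stimulus applied at its EC80; loss of beta-PEA calcium signal after compound pretreatment read as receptor desensitization; 0% = DMSO with beta-PEA at EC80 and 100% = DMSO alone without agonist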
Ga16 nonsel ant: inhibition of ATP-evoked calcium response in CHO-Ga16 cells, counter-screen for TAAR1 agonist project, cell-based, fluorescence; shares compounds with TAAR1 agonist; CHO-Ga16 ATP-induced calcium, Fluo-8 fluorescence; inhibition, % at 3 µM; actives 39% (n = 2,400); AID 651952, 2012;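 active means inhibition above the plate's mean compound inhibition plus 3 SD, computed per plate, cut at about 22% in these data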;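 further: 0% = EC80 ATP with DMSO and 100% = DMSO wells without ATP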
* hit, by the source's call; . = no result shown.

SMILES	OX1R antag-1	GPR7 antagonist	TAAR1 antag	CHO parental Ca	OX1R antag-2	TAAR1 agonist	nonsel antag count	TAAR1 ant conf	Ga16 ag counter-1	TAAR1 ag counter	others
O=c1[nH]c2ccccc2n1C1CCN(C(c2cc3ccccc3o2)c2nnnn2Cc2ccccc2)CC1 (stereo unspecified)	.	.	61.5*	.	.	12.2	27.6*	53.4*	7.4	12.1
COc1cccc(NP(=O)(Oc2ccccc2)Oc2ccccc2)c1	28.5	9.6	71.8*	-26.7	-16.0	6.5	26.6*	48.8*	7.6	7.4
O=P(Oc1ccccc1)(Oc1ccccc1)C(Nc1ccccc1)c1ccccc1 (stereo unspecified)	11.4	-1.9	87.8*	-22.9	-31.2	1.2	24.6*	56.7*	2.8	3.8
COc1ccc(-n2nnnc2C(c2ccnc3ccccc23)N2CCC(n3c(=O)[nH]c4ccccc43)CC2)cc1 (stereo unspecified)	.	.	18.0	.	.	16.6	.	.	.	.
CCC(=NCCc1ccccc1)c1c(O)n(C)c(=O)n(C)c1=O	3.7	-8.4	-3.2	1.8	2.4	62.4*	.	.	.	.	TAAR1 ag conf=60.6*;Ga16 ag counter-2=10.2;TAAR1 desens=40.0;Ga16 nonsel ant=32.2*
ClCCN(CCCl)c1ccc(-n2cnc3c(Cl)ncnc32)cc1	.	.	-31.4	.	.	0.5	.	.	.	.
O=Cc1c(C(=O)O)n(Cc2ccc(Cl)cc2)c2ccccc12	-5.8	-11.9	2.6	-0.2	-16.0	0.4	.	.	.	.
Cn1c2ccccc2c2c(C(=O)N3CCC4(CC3)OCCO4)cn(C3CCCC3)c(=O)c21	12.4	-5.0	55.7*	-9.7	-19.0	19.6	22.8*	42.4	9.7	9.4
O=P(Oc1ccccc1)(Oc1ccccc1)C(O)c1ccccc1 (stereo unspecified)	33.9	.	-0.4	-12.2	-17.5	11.0	.	.	.	.
COc1ccc2c3c1OC1C(=O)CC[C@@]4(O)[C@@H](C2)N(C)CC[C@]314 (stereo partly specified)	1.2	.	0.0	1.0	-24.8	0.8	.	.	.	.
COc1ccc(-n2nnnc2C(C2CC2)N2CCC(n3c(=O)[nH]c4ccccc43)CC2)cc1 (stereo unspecified)	.	.	72.3*	.	.	31.5	18.8	51.0*	10.8	17.9
COc1ccc(-n2nnnc2C(c2cccs2)N2CCC(n3c(=O)[nH]c4ccccc43)CC2)cc1 (stereo unspecified)	.	.	71.4*	.	.	12.2	18.5	46.2	8.3	25.9
CC(C)CC12CN3CCN(CC(C3)/C1=N/O)C2	12.0	-7.0	-4.5	-1.1	13.8	3.5	.	.	.	.
C=CCn1c(O)c(C(CC)=NCCc2ccccc2)c(=O)[nH]c1=O	19.5	-12.0	29.9	-9.2	-31.0	73.6*	.	.	.	.	TAAR1 ag conf=77.9*;Ga16 ag counter-2=4.8;TAAR1 desens=40.2;Ga16 nonsel ant=4.9
O=c1[nH]c2ccccc2n1C1CCN(C(c2cccs2)c2nnnn2-c2ccc3c(c2)OCCO3)CC1 (stereo unspecified)	.	.	59.0*	.	.	22.6	16.1	42.1	9.1	27.5
CCCCn1c(O)c(C(CC)=NCc2ccc(F)cc2)c(=O)[nH]c1=O	3.5	-15.8	20.9	-15.4	-16.3	15.4	.	.	.	.
CC(C)C[C@@H]1NC(=O)[C@H](Cc2ccccc2)N(C)C(=O)[C@H](C)NC(=O)c2ccccc2NC(=O)[C@H](Cc2ccc(O)cc2)N(C)C1=O	9.6	.	70.0*	-15.1	-18.3	10.4	31.7*	51.5*	8.5	8.0
c1cncc(CNCCN2CCNCC2)c1	.	.	-16.1	.	.	3.8	.	.	.	.
CN1CCN(CC(=O)Nc2ccc([N+](=O)[O-])cc2C(=O)c2ccccc2)CC1	31.1	0.7	103.9*	0.8	-34.9	4.7	2.1	-1.0	0.8	4.1
O=C(CN1CCOCC1)NCC(=O)Nc1ccc(Br)cc1C(=O)c1ccccc1	4.3	-0.8	21.2	-12.3	-7.7	1.6	.	.	.	.
COCCCN=Cc1c(O)[nH]c(=S)[nH]c1=O	10.6	-13.4	0.4	3.3	-3.3	-0.1	.	.	.	.
N[C@@H]1C[C@H]1c1ccccc1	13.7	.	78.2*	-9.8	-5.0	80.0*	.	.	.	.	TAAR1 ag conf=98.6*;Ga16 ag counter-2=9.9;TAAR1 desens=85.8*;Ga16 nonsel ant=-2.0
CCCCn1c(O)c(C(CC)=NCCc2ccccc2)c(=O)[nH]c1=O	6.5	-9.8	70.0*	-10.4	-14.1	58.0*	.	.	.	.	TAAR1 ag conf=68.4*;Ga16 ag counter-2=6.9;TAAR1 desens=42.6;Ga16 nonsel ant=23.4*
Cc1ccc(S(=O)(=O)N2Cc3cc(N4CCOCC4)ccc3-n3nncc3C2)cc1	.	.	-0.2	.	.	4.8	.	.	.	.
CC(C)C12CN3CCN(CC(C3)/C1=N\O)C2	13.2	0.0	107.7*	-9.8	-18.3	-3.0	4.8	9.7	-0.5	0.4
